# Experimental data published in ChEMBL document CHEMBL1152292, “Biarylpyrazolyl oxadiazole as potent, selective, orally bioavailable cannabinoid-1 receptor antagonists for the treatment of obesity” (J Med Chem, 2008).
# Target: Cannabinoid receptor 1 (Rattus norvegicus, UniProt P20272)
# Assay: Displacement of [3H]CP-55940 from CB1 receptor in Sprague-Dawley rat cerebellum by liquid scintillation spectrometry
# Outline: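 Cerebella from male rats (200-300 g) homogenized in TME buffer (50 mM Tris-HCl, 1 mM EDTA, 3 mM MgCl2, pH 7.4), centrifuged 48000g 30 min at 4 °C. About 10 µg membrane incubated with radioligand and varied test concentrations in TME plus 0.5% fatty-acid-free BSA, 1 h at 30 °C. Filtered through PEI-soaked GF/B filters. […] IC50 by nonlinear regression, triplicates, three independent experiments.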
# Sequence of Cannabinoid receptor 1 (P20272 whole entry): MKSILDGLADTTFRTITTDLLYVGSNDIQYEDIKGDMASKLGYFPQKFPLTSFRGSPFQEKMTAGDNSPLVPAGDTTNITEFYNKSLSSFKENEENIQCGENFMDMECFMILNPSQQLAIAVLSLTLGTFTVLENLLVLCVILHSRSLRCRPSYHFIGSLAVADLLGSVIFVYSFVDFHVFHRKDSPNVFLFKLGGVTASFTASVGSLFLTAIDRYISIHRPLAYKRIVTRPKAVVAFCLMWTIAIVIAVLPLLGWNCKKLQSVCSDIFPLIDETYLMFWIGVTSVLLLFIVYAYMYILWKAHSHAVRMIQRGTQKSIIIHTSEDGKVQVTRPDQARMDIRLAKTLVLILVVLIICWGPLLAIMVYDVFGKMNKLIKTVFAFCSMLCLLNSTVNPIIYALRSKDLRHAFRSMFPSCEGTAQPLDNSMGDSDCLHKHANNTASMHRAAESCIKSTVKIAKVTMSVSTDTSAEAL
row,IC50 [nM],Compound
1,35,CCCCc1nnc(-c2nn(-c3ccc(Cl)cc3Cl)c(-c3ccc(Cl)cc3)c2C)o1
2,1.34,Cc1ccc(C2(c3nnc(-c4nn(-c5ccc(Cl)cc5Cl)c(-c5ccc(Br)cc5)c4Cn4cncn4)o3)CC2)cc1
3,160,CCCc1nnc(-c2nn(-c3ccc(Cl)cc3Cl)c(-c3ccc(Cl)cc3)c2C)o1
4,30.3,CC(C)(C)c1nnc(-c2nn(-c3ccc(Cl)cc3Cl)c(-c3ccc(Cl)cc3)c2C2CC2)o1
5,8.42,Cc1c(-c2nnc(C(C)(C)c3ccccc3)o2)nn(-c2ccc(Cl)cc2Cl)c1-c1ccc(Cl)cc1

# The remaining lines, values behind:
row,Compound,IC50 [nM]
1,Cc1ccc(C2(c3nnc(-c4nn(-c5ccc(Cl)cc5Cl)c(-c5ccc(Cl)cc5)c4Cn4cncn4)o3)CC2)cc1,1.09
2,COC(=O)NC(C)c1c(-c2nnc(C(C)(C)C)o2)nn(-c2ccc(Cl)cc2Cl)c1-c1ccc(Cl)cc1 (configuration not stated),9

# Target: Cannabinoid receptor 2 (Homo sapiens, UniProt P34972)
# Assay: Displacement of [3H]WIN-55212-2 from human CB2 receptor expressed in CHOK1 cells by liquid scintillation spectrometry
# Assay type: cell-based, CHO-K1
# Outline: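 Membranes from CHO K-1 cells transfected with human CB2, prepared as for cerebellum. About 10 µg membrane incubated with radioligand and varied test concentrations in TME buffer plus 0.5% fatty-acid-free BSA, 1 h at 30 °C. Filtered through PEI-soaked GF/B filters. Nonspecific binding defined with 1 µM WIN55,212-2. IC50 by nonlinear regression, triplicates, three independent experiments.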
# Sequence of Cannabinoid receptor 2 (P34972 whole entry): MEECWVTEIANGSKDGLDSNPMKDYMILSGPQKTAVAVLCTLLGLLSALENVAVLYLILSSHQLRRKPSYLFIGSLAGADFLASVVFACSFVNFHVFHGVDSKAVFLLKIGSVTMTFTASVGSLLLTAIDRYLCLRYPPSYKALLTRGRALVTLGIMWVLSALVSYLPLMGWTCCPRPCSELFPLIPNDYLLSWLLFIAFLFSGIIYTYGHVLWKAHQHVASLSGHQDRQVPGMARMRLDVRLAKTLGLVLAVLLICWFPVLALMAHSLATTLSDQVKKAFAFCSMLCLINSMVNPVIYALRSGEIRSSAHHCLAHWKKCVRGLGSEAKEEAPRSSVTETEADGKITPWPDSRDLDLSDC
row,IC50 [nM],Compound
1,736,CC(C)(C)c1nnc(-c2nn(-c3ccc(Cl)cc3Cl)c(-c3ccc(Cl)cc3)c2Cn2cnnn2)o1
2,1050,C=Cc1c(-c2nnc(C(C)(C)C)o2)nn(-c2ccc(Cl)cc2Cl)c1-c1ccc(Cl)cc1
3,1480,Clc1ccc(-c2c(Cn3cncn3)c(-c3nnc(C4(c5ccc(Cl)cc5)CC4)o3)nn2-c2ccc(Cl)cc2Cl)cc1
4,539,CC(C)(C)c1nnc(-c2nn(-c3ccc(Cl)cc3Cl)c(-c3ccc(Cl)cc3)c2CC#N)o1
5,1670,CC(C)(C)c1nnc(-c2nn(-c3ccc(Cl)cc3Cl)c(-c3ccc(Cl)cc3)c2C(C)(C)O)o1
6,2040,CC(C)(C)c1nnc(-c2nn(-c3ccc(Cl)cc3Cl)c(-c3ccc(Cl)cc3)c2COc2ccccn2)o1
7,579,Cc1ccc(C2(c3nnc(-c4nn(-c5ccc(Cl)cc5Cl)c(-c5ccc(Br)cc5)c4Cn4cncn4)o3)CC2)cc1
8,1120,CC(C)(C)c1nnc(-c2nn(-c3ccc(Cl)cc3Cl)c(-c3ccc(Cl)cc3)c2CF)o1
9,3320,CC(C)(C)c1nnc(-c2nn(-c3ccc(Cl)cc3Cl)c(-c3ccc(Cl)cc3)c2C2CC2)o1

# Second part, the compound before the results:
row,Compound,IC50 [nM]
1,CC(C)(C)c1nnc(-c2nn(-c3ccc(Cl)cc3Cl)c(-c3ccc(Br)cc3)c2Cn2cncn2)o1,513
2,COC(=O)NCc1c(-c2nnc(C(C)(C)C)o2)nn(-c2ccc(Cl)cc2Cl)c1-c1ccc(Cl)cc1,1670
3,CC(F)c1c(-c2nnc(C(C)(C)C)o2)nn(-c2ccc(Cl)cc2Cl)c1-c1ccc(Cl)cc1 (configuration not stated),924
4,CC(O)c1c(-c2nnc(C(C)(C)C)o2)nn(-c2ccc(Cl)cc2Cl)c1-c1ccc(Cl)cc1 (configuration not stated),1890
5,C=C(C)c1c(-c2nnc(C(C)(C)C)o2)nn(-c2ccc(Cl)cc2Cl)c1-c1ccc(Cl)cc1,1730
6,Clc1ccc(-c2c(Cn3cncn3)c(-c3nnc(C4(c5ccccc5)CC4)o3)nn2-c2ccc(Cl)cc2Cl)cc1,1130
7,CC(C)(C)c1nnc(-c2nn(-c3ccc(Cl)cc3Cl)c(-c3ccc(Cl)cc3)c2COc2ccccc2)o1,5910
8,CC(C)(C)c1nnc(-c2nn(-c3ccc(Cl)cc3Cl)c(-c3ccc(Cl)cc3)c2Cn2cncn2)o1,804
9,CC(=O)OCc1c(-c2nnc(C(C)(C)C)o2)nn(-c2ccc(Cl)cc2Cl)c1-c1ccc(Cl)cc1,1300
10,CC(C)(C)c1nnc(-c2nn(-c3ccc(Cl)cc3Cl)c(-c3ccc(Cl)cc3)c2Cn2ccnc2)o1,376
11,Cc1ccc(C2(c3nnc(-c4nn(-c5ccc(Cl)cc5Cl)c(-c5ccc(Cl)cc5)c4Cn4cncn4)o3)CC2)cc1,1240
12,CC(=O)SCc1c(-c2nnc(C(C)(C)C)o2)nn(-c2ccc(Cl)cc2Cl)c1-c1ccc(Cl)cc1,1480
13,CC(C)(C)c1nnc(-c2nn(-c3ccc(Cl)cc3Cl)c(-c3ccc(Cl)cc3)c2Cn2ccnn2)o1,1120
14,COCc1c(-c2nnc(C(C)(C)C)o2)nn(-c2ccc(Cl)cc2Cl)c1-c1ccc(Cl)cc1,375
15,CC(C)(C)c1nnc(-c2nn(-c3ccc(Cl)cc3Cl)c(-c3ccc(Cl)cc3)c2Cn2cccn2)o1,979
16,COC(=O)NC(C)c1c(-c2nnc(C(C)(C)C)o2)nn(-c2ccc(Cl)cc2Cl)c1-c1ccc(Cl)cc1 (configuration not stated),> 10000

# Test system: not listed separately
# Assay: Selectivity ratio of IC50 for human CB2 receptor to IC50 for Sprague-Dawley rat CB1 receptor
# Outline: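 Ratio of CB2 IC50 to CB1 IC50. Both come from radioligand competition on membranes incubated 1 h at 30 °C in TME/0.5% BSA: rat cerebellar membranes for CB1, human CB2-transfected CHO K-1 membranes for CB2. IC50 by nonlinear regression from three independent triplicate experiments.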
row,Ratio IC50,Compound
1,96,CC(C)(C)c1nnc(-c2nn(-c3ccc(Cl)cc3Cl)c(-c3ccc(Cl)cc3)c2Cn2cnnn2)o1
2,62,C=Cc1c(-c2nnc(C(C)(C)C)o2)nn(-c2ccc(Cl)cc2Cl)c1-c1ccc(Cl)cc1
3,670,Clc1ccc(-c2c(Cn3cncn3)c(-c3nnc(C4(c5ccc(Cl)cc5)CC4)o3)nn2-c2ccc(Cl)cc2Cl)cc1
4,88,CC(C)(C)c1nnc(-c2nn(-c3ccc(Cl)cc3Cl)c(-c3ccc(Cl)cc3)c2CC#N)o1
5,74,CC(C)(C)c1nnc(-c2nn(-c3ccc(Cl)cc3Cl)c(-c3ccc(Cl)cc3)c2C(C)(C)O)o1
6,84,CC(C)(C)c1nnc(-c2nn(-c3ccc(Cl)cc3Cl)c(-c3ccc(Cl)cc3)c2COc2ccccn2)o1
7,432,Cc1ccc(C2(c3nnc(-c4nn(-c5ccc(Cl)cc5Cl)c(-c5ccc(Br)cc5)c4Cn4cncn4)o3)CC2)cc1
8,76,CC(C)(C)c1nnc(-c2nn(-c3ccc(Cl)cc3Cl)c(-c3ccc(Cl)cc3)c2CF)o1
9,110,CC(C)(C)c1nnc(-c2nn(-c3ccc(Cl)cc3Cl)c(-c3ccc(Cl)cc3)c2C2CC2)o1

# Further lines, the compound ahead of its results:
row,Compound,Ratio IC50
1,CC(C)(C)c1nnc(-c2nn(-c3ccc(Cl)cc3Cl)c(-c3ccc(Br)cc3)c2Cn2cncn2)o1,187
2,COC(=O)NCc1c(-c2nnc(C(C)(C)C)o2)nn(-c2ccc(Cl)cc2Cl)c1-c1ccc(Cl)cc1,107
3,CC(F)c1c(-c2nnc(C(C)(C)C)o2)nn(-c2ccc(Cl)cc2Cl)c1-c1ccc(Cl)cc1 (configuration not stated),66
4,CC(O)c1c(-c2nnc(C(C)(C)C)o2)nn(-c2ccc(Cl)cc2Cl)c1-c1ccc(Cl)cc1 (configuration not stated),187
5,C=C(C)c1c(-c2nnc(C(C)(C)C)o2)nn(-c2ccc(Cl)cc2Cl)c1-c1ccc(Cl)cc1,358
6,CC(C)(C)c1nnc(-c2nn(-c3ccc(Cl)cc3Cl)c(-c3ccc(Cl)cc3)c2COc2ccccc2)o1,204
7,CC(C)(C)c1nnc(-c2nn(-c3ccc(Cl)cc3Cl)c(-c3ccc(Cl)cc3)c2Cn2cncn2)o1,341
8,CC(=O)OCc1c(-c2nnc(C(C)(C)C)o2)nn(-c2ccc(Cl)cc2Cl)c1-c1ccc(Cl)cc1,58
9,CC(C)(C)c1nnc(-c2nn(-c3ccc(Cl)cc3Cl)c(-c3ccc(Cl)cc3)c2Cn2ccnc2)o1,20
10,Cc1ccc(C2(c3nnc(-c4nn(-c5ccc(Cl)cc5Cl)c(-c5ccc(Cl)cc5)c4Cn4cncn4)o3)CC2)cc1,1140
11,CC(=O)SCc1c(-c2nnc(C(C)(C)C)o2)nn(-c2ccc(Cl)cc2Cl)c1-c1ccc(Cl)cc1,71
12,CC(C)(C)c1nnc(-c2nn(-c3ccc(Cl)cc3Cl)c(-c3ccc(Cl)cc3)c2Cn2ccnn2)o1,88
13,COCc1c(-c2nnc(C(C)(C)C)o2)nn(-c2ccc(Cl)cc2Cl)c1-c1ccc(Cl)cc1,24
14,CC(C)(C)c1nnc(-c2nn(-c3ccc(Cl)cc3Cl)c(-c3ccc(Cl)cc3)c2Cn2cccn2)o1,48
15,COC(=O)NC(C)c1c(-c2nnc(C(C)(C)C)o2)nn(-c2ccc(Cl)cc2Cl)c1-c1ccc(Cl)cc1 (configuration not stated),> 1110

# Test system: Mus musculus
# Assay: Reduction in body weight in diet-induced obese C57BL/6J mouse model at 10 mg/kg, po after 14 days
# Assay type: functional
# Design: scale not given: the % may be the effect or the level left
# Outline: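 Male C57BL/6J DIO mice over 38 g, singly housed on a 12 h/12 h light/dark cycle with free access to food and water, habituated at least 7 days, tested during the light period. Compound dissolved fresh daily in deionized water with 10% DMSO, given orally at 10 mL/kg daily for 14 days. Vehicle controls n=5, treated groups n=6. Body weight recorded daily.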
row,Compound,Activity [%]
1,Cc1c(-c2nnc(C3(C(F)(F)F)CC3)o2)nn(-c2ccc(Cl)cc2Cl)c1-c1ccc(Cl)cc1,22.8
